Assay results reported in PubChem BioAssay.
Records with an inconclusive call do not appear. Active and inactive are the calls of the source.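 Rule for the calls, unless noted: active = viability increase at or above a cutoff of the median across tested compounds plus 3 SD (cut at about 8.5% in these data, passing the limit was not always enough); inconclusive = some gains above the cutoff, reason not given; inactive = the rest.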

Key:
[1] = OD615 S. cerevisiae growth inhibition, permissive medium, pilot counter-assay, permissive growth control for S. cerevisiae lifespan shortening project (AID 705;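 active = growth inhibition above 25% in both replicates, a cutoff set 3 SD above the mean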); details: OD615, 24 h, at 10 µM, hits give high values
Procedure, shortened: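 Test system: Saccharomyces cerevisiae strain carrying genetically modified DeaD replicative-lifespan system; buffer or medium: SC raffinose/galactose permissive medium; dosing: one dose 10 µM, DMSO 0.25% final; times: 24 h exposure, 30 °C; measured by: OD at 615 nm; read-out basis: growth inhibition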

[2] = Restrictive medium S. cerevisiae growth inhibition, OD615, pilot screen of yeast lifespan reduction project, restrictive growth control (AID 706;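 active = growth inhibition above a set limit, 3 SD over mean compound inhibition, in both replicates, cut at about 43% in these data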;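 note: modified DeaD lifespan yeast strain shifted to restrictive glucose medium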); details: OD615, 48 h, at 10 µM, hits give high values
Procedure, shortened: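 material = engineered S. cerevisiae DeaD strain | buffer or medium = glucose-based CSMM-D restrictive medium | dosing = one concentration, 10 µM final, 0.25% DMSO | schedule = 4 h pre-growth plus 48 h compound exposure, 30 °C | detection = OD615 absorbance reading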

[3] = viability gain of MRP-1-high H69AR cells under doxorubicin, pilot screen, MRP-1 activator project, CellTiter-Glo, duplicate (AID 807); details: H69AR viability with doxorubicin, CellTiter-Glo luminescence; at 10 µM; hits give high values;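 note: compound pretreatment 18-22 h then 72 h combined with doxorubicin; 0% = doxorubicin alone and 100% = vehicle without doxorubicin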
[4] = growth suppression of beta-catenin knockout HCT116, pilot screen, human colon tumor cells (AID 823;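 active = cell viability at or below a set limit in both duplicate runs, the limit being the all-compound median minus 4 SD, cut at about 23% in these data, passing the limit was not always enough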;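 note: 0% = wells killed by 20 µM Hyamine and 100% = untreated DMSO cell wells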); details: CellTiter-Glo, 60 h, at 10 µM, hits give low values
[5] = growth suppression of PTEN-deleted HCT116, pilot screen, cell-based, HCT116 clonal line, CellTiter-Glo (AID 824;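 active = viability at or below 27.92% in each of two runs, the all-compound median minus 4 SD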;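 note: 0% = 20 µM Hyamine control and 100% = vehicle cell control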); details: 60 h, at 10 µM, hits give low values
[6] = inhibitors of the yeast RAM network, pilot screen, dse1pr::URA3 reporter, 5-FOA selection (AID 869;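 active = inhibition over a set limit, the all-compound mean plus 3 SD, in both replicate runs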;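 note: 0% = DMSO wells with no growth and 100% = 10 µM 1-NA-PP1 with full growth; RAM network block rescues cells from 5-FOA so hits raise OD615 growth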); details: S. cerevisiae dse1pr::URA3 5-FOA growth, OD615, 2 d; at 10 µM; hits give high values; strain carries analog-sensitive mutant Cbk1 kinase
[7] = RAM signaling pathway blockade in yeast – S. cerevisiae, Pdr1DBD-CYC8 efflux-inhibited sensitized strain, primary screen (AID 1298;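 active = RAM network inhibition above 8.4% in each of two replicates, 3 SD over the compound average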;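 note: 0% = DMSO untreated cells without growth and 100% = 10 µM 1-NA-PP1 full growth; higher means more yeast growth rescued from 5-FOA killing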); details: S. cerevisiae cbk1-as DSE1-URA3 strain, 5-FOA growth OD615, 2 d; at 50 µM; hits give high values

CCOC(=O)c1cc(-c2ccc(F)cc2)n(CC(=O)Nc2nccs2)c1C
inactive: growth inhibition [1] -11.3% | growth inhibition [2] 1.7% | viability increase [3] -5.35% | viability [4] 59% | viability [5] 62.6% | inhibition [6] 1.99% | RAM network inhibition [7] 4.55%

CC(=O)c1c(C)[nH]c(C(=O)Nc2cc(C)ccc2C)c1C
inactive: growth inhibition [1] 8.06% | growth inhibition [2] -8.57% | viability increase [3] -1.16% | viability [4] 98.5% | viability [5] 96.6% | inhibition [6] 2.14% | RAM network inhibition [7] 1.74%

Cc1c(C(=O)NCCCN2CCOCC2)sc2nc(-c3ccccc3)cn12
inactive: growth inhibition [1] -10.7% | growth inhibition [2] -11.8% | viability increase [3] -1.59% | viability [4] 92.2% | viability [5] 96% | inhibition [6] 3.44% | RAM network inhibition [7] -0.37%

O=C(NCc1ccco1)c1cnccn1
inactive: growth inhibition [1] 3.99% | growth inhibition [2] 5.22% | viability increase [3] -2.25% | viability [4] 98.7% | viability [5] 101% | inhibition [6] 2.81% | RAM network inhibition [7] -0.25%

COc1cccc(-c2nc(CS(=O)(=O)CC(=O)N3CCN(C4CCCCC4)CC3)c(C)o2)c1
inactive: growth inhibition [1] 1.34% | growth inhibition [2] -1.93% | viability increase [3] -2.59% | viability [4] 86.4% | viability [5] 100% | inhibition [6] 0.41% | RAM network inhibition [7] 3.35%

COc1ccc(C2CC(=O)N3CN(c4ccccc4F)CSC3=C2C#N)cc1OC (stereo unspecified)
inactive: growth inhibition [1] 7.21% | growth inhibition [2] 19.4% | viability increase [3] -1.47% | viability [4] 107% | viability [5] 95.5% | inhibition [6] 1.22% | RAM network inhibition [7] 1.24%

O=C(Nc1nnc(-c2ccccc2)o1)c1nc2ccccc2s1
inactive: growth inhibition [1] -9.03% | growth inhibition [2] 10.3% | viability increase [3] -3.96% | viability [4] 93.8% | viability [5] 88.8% | inhibition [6] 1.39% | RAM network inhibition [7] 0.11%

O=C(CC12CC3CC(CC(C3)C1)C2)N1CCOCC1
inactive: growth inhibition [1] 6.71% | growth inhibition [2] 1.68% | viability increase [3] -0.17% | viability [4] 102% | viability [5] 102% | inhibition [6] 1.39% | RAM network inhibition [7] 7.72%

O=C(CN1CCOc2ccccc21)NC1CCCCCCC1
inactive: growth inhibition [1] -14.2% | growth inhibition [2] 21.8% | viability increase [3] -5.54% | viability [4] 75.5% | viability [5] 78.2% | inhibition [6] 1.38% | RAM network inhibition [7] 0.83%

COc1cc(C(=O)Nc2ccc(S(=O)(=O)Nc3onc(C)c3C)cc2)cc(OC)c1OC
inactive: growth inhibition [1] -5.13% | growth inhibition [2] -14.8% | viability increase [3] 0.55% | viability [4] 104% | viability [5] 105% | inhibition [6] 0.945% | RAM network inhibition [7] 4%

O=C(c1ccccn1)N(CC1CCCO1)C1(C(=O)NC2CCCCC2)CCCCC1 (stereo unspecified)
inactive: growth inhibition [1] -4.99% | growth inhibition [2] -10.3% | viability increase [3] -0.31% | viability [4] 85.5% | viability [5] 92.3% | inhibition [6] 1.69% | RAM network inhibition [7] -0.32%

CCN(CC)c1ccc(NC(=O)Cn2cc3c(n2)CCC(C)C3)c(C)c1 (stereo unspecified)
inactive: growth inhibition [1] 2.12% | growth inhibition [2] 1.57% | viability increase [3] 2.97% | viability [4] 80.4% | viability [5] 76.2% | inhibition [6] 0.835% | RAM network inhibition [7] -1.78%

Cc1cc(C)cc(OCC(O)CN2C(=O)NC(C)(C)C2=O)c1 (stereo unspecified)
inactive: growth inhibition [1] 2.01% | growth inhibition [2] 2.59% | viability increase [3] 0.13% | viability [4] 108% | viability [5] 103% | inhibition [6] -0.255% | RAM network inhibition [7] 2.26%

CCN(CC)CCCNC(=O)Cn1ncc2c(=O)oc3ccc(C)cc3c21
inactive: growth inhibition [1] -23.9% | growth inhibition [2] -25.6% | viability increase [3] -1.87% | viability [4] 101% | viability [5] 92.3% | inhibition [6] 2.04% | RAM network inhibition [7] 5.92%

Cc1cc(/C=N/n2cnnc2)c(C)n1-c1cc(Cl)ccc1Cl
inactive: growth inhibition [1] 3.15% | growth inhibition [2] 18.3% | viability increase [3] -3.01% | viability [4] 51.9% | viability [5] 69.7% | inhibition [6] 1.85% | RAM network inhibition [7] 1.38%

COc1ccc(-c2nnc(SCC(=O)Nc3cc(F)ccc3C)o2)cc1
inactive: growth inhibition [1] -4.83% | growth inhibition [2] 4.39% | viability increase [3] 1.69% | viability [4] 101% | viability [5] 97.6% | inhibition [6] 2.44% | RAM network inhibition [7] 0.58%

CCOC(=O)CSc1nc2nc(C)cc(C)n2n1
inactive: growth inhibition [1] 4.15% | growth inhibition [2] 6.3% | viability increase [3] -1.33% | viability [4] 101% | viability [5] 96% | inhibition [6] 2.5% | RAM network inhibition [7] 4.98%

O=c1c2ccccc2c2ccccc2c(=O)n1CC1CCCO1 (stereo unspecified)
inactive: growth inhibition [1] 2.77% | growth inhibition [2] 0.685% | viability increase [3] -2.2% | viability [4] 101% | viability [5] 89.6% | inhibition [6] 0.305% | RAM network inhibition [7] 12.7%

CCOCCCNC(=O)CCCn1nc(C)n2c(cc3sccc32)c1=O
inactive: growth inhibition [1] -4.89% | growth inhibition [2] 5.71% | viability increase [3] 0.66% | viability [4] 108% | viability [5] 98% | inhibition [6] 0.895% | RAM network inhibition [7] 4.4%

CCOC(=O)CCc1c(C)n(CC)c2ncnn2c1=O
inactive: growth inhibition [1] -3.41% | growth inhibition [2] -0.57% | viability increase [3] -0.77% | viability [4] 102% | viability [5] 101% | inhibition [6] 0.735% | RAM network inhibition [7] 0.04%

Cc1noc(NS(=O)(=O)c2ccc(NC(=O)c3cnc4scc(C)n4c3=O)cc2)c1C
inactive: growth inhibition [1] -2.39% | growth inhibition [2] -5.18% | viability increase [3] 1.99% | viability [4] 101% | viability [5] 101% | inhibition [6] 2.61% | RAM network inhibition [7] 6.1%

COC(=O)c1cc(COc2ccc3oc(C)c(C(=O)OC)c3c2)c(C)o1
inactive: growth inhibition [1] 4.47% | growth inhibition [2] -14.8% | viability increase [3] 0.77% | viability [4] 74.4% | viability [5] 74.5% | inhibition [6] 2.19% | RAM network inhibition [7] 3.15%

COc1ccc(-n2c(Cc3cc(=O)[nH]c(=O)[nH]3)nnc2SCC(=O)Nc2ccccc2)cc1
inactive: growth inhibition [1] 5.82% | growth inhibition [2] 3.9% | viability increase [3] 0.25% | viability [4] 105% | viability [5] 98.7% | inhibition [6] 0.48% | RAM network inhibition [7] 2.13%

O=C(Nc1nccs1)c1ccc(S(=O)(=O)N2CCCCC2)cc1
inactive: growth inhibition [1] -9.01% | growth inhibition [2] -1.44% | viability increase [3] 0.89% | viability [4] 94% | viability [5] 90% | inhibition [6] 1.73% | RAM network inhibition [7] 5.88%

CCOc1ccc(N2C(=O)CC(Sc3nc(C)cc(C)n3)C2=O)cc1 (stereo unspecified)
inactive: growth inhibition [1] -3.95% | growth inhibition [2] 1.55% | viability increase [3] -1.4% | viability [4] 108% | viability [5] 98.9% | inhibition [6] 0.24% | RAM network inhibition [7] 3.27%

CCN(C(=O)COC(=O)C(Cc1ccccc1)N1C(=O)c2ccccc2C1=O)C1CCS(=O)(=O)C1 (stereo unspecified)
inactive: growth inhibition [1] -4.4% | growth inhibition [2] -18.5% | viability increase [3] 0.46% | viability [4] 97.4% | viability [5] 99.5% | inhibition [6] 0.495% | RAM network inhibition [7] 2.8%

CCc1ccc(C2CC(c3ccc(C)cc3)Nc3nc(N)nn32)cc1 (stereo unspecified)
inactive: growth inhibition [1] -5.94% | growth inhibition [2] -9.54% | viability increase [3] 2.61% | viability [4] 106% | viability [5] 93.6% | inhibition [6] 2.66% | RAM network inhibition [7] 8.09%

CCCCOC(=O)c1ccc(NC(=O)CSCc2n[nH]c(=O)[nH]2)cc1
inactive: growth inhibition [1] -1.44% | growth inhibition [2] -3.24% | viability increase [3] 0.11% | viability [4] 98.3% | viability [5] 102% | inhibition [6] 0.475% | RAM network inhibition [7] 1.48%

COc1ccc(N=CC2=C(O)CC(C)(C)CC2=O)cc1
inactive: growth inhibition [1] 6.45% | growth inhibition [2] -2.8% | viability increase [3] -3.24% | viability [4] 97.5% | viability [5] 101% | inhibition [6] 0.71% | RAM network inhibition [7] 1.73%

CCCn1c(C(O)c2ccc(OCC)cc2)nc2ccccc21 (stereo unspecified)
inactive: growth inhibition [1] -8.12% | growth inhibition [2] -1.57% | viability increase [3] -3.93% | viability [4] 94.9% | viability [5] 82.3% | inhibition [6] 1.36% | RAM network inhibition [7] -1.01%

COc1ccc(Cl)cc1NC(=O)C1CCCO1 (stereo unspecified)
inactive: growth inhibition [1] 0.985% | growth inhibition [2] -9.53% | viability increase [3] -2.12% | viability [4] 98.9% | viability [5] 94.7% | inhibition [6] 1.42% | RAM network inhibition [7] 2.75%

O=C1C(Cl)=C(N2CCOCC2)C(=O)N1c1ccccc1Cl
inactive: growth inhibition [1] -8.11% | growth inhibition [2] -4.76% | viability increase [3] -2.16% | viability [4] 99.2% | viability [5] 103% | inhibition [6] 0.045% | RAM network inhibition [7] 4.96%

COc1ccc(C(=O)Nc2cccnc2)cc1S(=O)(=O)N1CCOCC1
inactive: growth inhibition [1] -8.01% | growth inhibition [2] -10.6% | viability increase [3] -0.17% | viability [4] 103% | viability [5] 99.1% | inhibition [6] 0.84% | RAM network inhibition [7] 0.46%
